In ChEMBL document CHEMBL4732272, “Remodelin Is a Cryptic Assay Interference Chemotype That Does Not Inhibit NAT10-Dependent Cytidine Acetylation” (ACS Med Chem Lett, 2021) one finds Activity, inhibition and Stabilty data, which are given here for five molecules.

The subject of series [1] is K562. Description: Covalent protein binding in human K562 cells by rhodamine azide based fluorescence analysis. It counts as functional, cell-based. Conditions: dose 10-100 µM. The procedure, abridged: (§1)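 K562 cancer cell lysates incubated with clickable probes across a dose range (down to 10 μM), then click-labelled with rhodamine azide to visualise proteome labelling; competition run with remodelin added.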

Series [2] deals with T1, RNA cytidine acetyltransferase (Homo sapiens) (UniProt Q9H0A0).
T1 sequence (whole entry): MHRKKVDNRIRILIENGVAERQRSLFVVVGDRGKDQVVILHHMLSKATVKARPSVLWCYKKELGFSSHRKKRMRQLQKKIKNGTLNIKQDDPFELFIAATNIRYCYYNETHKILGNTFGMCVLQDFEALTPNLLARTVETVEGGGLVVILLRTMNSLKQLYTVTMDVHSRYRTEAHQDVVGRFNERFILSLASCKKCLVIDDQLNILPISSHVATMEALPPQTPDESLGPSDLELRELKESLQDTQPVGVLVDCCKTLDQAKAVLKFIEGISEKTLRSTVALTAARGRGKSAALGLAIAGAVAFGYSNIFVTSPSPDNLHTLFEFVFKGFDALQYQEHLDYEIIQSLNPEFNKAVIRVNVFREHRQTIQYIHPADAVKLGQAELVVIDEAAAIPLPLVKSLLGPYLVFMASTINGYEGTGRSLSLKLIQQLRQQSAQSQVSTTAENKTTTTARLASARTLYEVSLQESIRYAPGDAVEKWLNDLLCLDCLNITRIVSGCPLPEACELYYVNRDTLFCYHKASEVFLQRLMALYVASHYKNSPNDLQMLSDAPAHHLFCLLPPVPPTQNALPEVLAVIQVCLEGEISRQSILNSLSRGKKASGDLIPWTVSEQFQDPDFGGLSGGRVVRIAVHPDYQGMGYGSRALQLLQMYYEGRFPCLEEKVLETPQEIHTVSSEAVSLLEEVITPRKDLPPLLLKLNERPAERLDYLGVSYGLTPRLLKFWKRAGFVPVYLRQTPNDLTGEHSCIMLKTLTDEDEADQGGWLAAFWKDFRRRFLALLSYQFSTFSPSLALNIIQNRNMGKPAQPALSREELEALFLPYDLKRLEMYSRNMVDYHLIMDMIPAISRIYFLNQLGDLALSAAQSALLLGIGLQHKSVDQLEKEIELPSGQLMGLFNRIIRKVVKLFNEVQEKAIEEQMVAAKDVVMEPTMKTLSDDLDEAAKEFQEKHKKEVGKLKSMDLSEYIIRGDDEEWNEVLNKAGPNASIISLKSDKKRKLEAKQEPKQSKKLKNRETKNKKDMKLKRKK
As to the kind of experiment: Stabilization of full length recombinant NAT10 (unknown origin) by DSLS based analysis. A digest of the protocol: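 Full-length recombinant NAT10 thermal stability measured by differential static light scattering with ATP, acetyl-CoA or remodelin added.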

Series [3] has as its target T1, RNA cytidine acetyltransferase (Homo sapiens). Description: Binding affinity to recombinant NAT10 acetyltransferase domain (494 to 753 residues) (unknown origin) by isothermal titration calorimetry. The procedure, abridged:
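Recombinant NAT10 acetyltransferase domain (residues 494–753) titrated with acetyl-CoA or remodelin by isothermal titration calorimetry.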

A short description of series [4]: Thiol-reactivity using La antigen containing reactive cysteine C232 and C245 in presence of DTT by ALARM NMR analysis. It counts as ADME.
In series [5] the target is T1, RNA cytidine acetyltransferase (Homo sapiens). Description: Inhibition of NAT10-catalyzed RNA cytidine acetylation in human HeLa cells assessed as decrease in ac4C level at 10 to 50 uM after 48 hrs by LC-MS assay. Format: cell-based. Conditions: dose 10-50 µM. The procedure, abridged: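 Wild-type cells treated with remodelin for 48 h; RNA ac4C levels quantified by LC-MS, with CRISPR-Cas9 NAT10 disruption as comparator.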

Series [6] shares this target. As to the kind of experiment: Inhibition of NAT10-catalyzed RNA cytidine acetylation in human HeLa cells assessed as decrease in ac4C level at 50 uM after 48 hrs by Northern blot assay. It counts as cell-based. The procedure, abridged:
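Following 48 h remodelin treatment, RNA probed by dot blot or Northern blot with an anti-ac4C antibody.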

Series [7] shares this target. As to the kind of experiment: Inhibition of NAT10-catalyzed RNA cytidine acetylation in human HeLa cells assessed as decrease in ac4C at helix 34 of 18S rRNA at 50 uM after 4 days by UV-HPLC analysis. Format: cell-based. Conditions: time 4.0 day. The procedure, abridged: (§2)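 Helix 34 and helix 45 ac4C of 18S rRNA analysed […] by UV-HPLC after cells were treated with remodelin at 50 μM for 4 d; NAT10 KD cells served as comparator.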

For series [8] the target is unchanged. As to the kind of experiment: Inhibition of NAT10-catalyzed RNA cytidine acetylation in human HeLa cells assessed as decrease in ac4C at helix 45 of 18S rRNA at 50 uM after 4 days by UV-HPLC analysis. It counts as cell-based. Conditions: time 4.0 day. The procedure, abridged:
as §2

A short description of series [9]: Stability of the light-protected compound in aqueous buffer measured for 7 days. Format: physicochemical. Conditions: 168 h, time 7 day. A digest of the protocol:
(§3)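 Remodelin solutions followed over time: in aqueous buffer kept from light for 7 days; in DMSO monitored for darkening colour and new aromatic NMR resonances.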

Series [10] in a line: Stability of the compound in DMSO-d6 solution assessed as discoloration to dark brown colour in presence of light. Format: physicochemical. A digest of the protocol:
as §3

Series [11] is described as follows: Stability of the compound in DMSO-d6 solution assessed as drug degradation measured after 24 hrs by NMR analysis. It counts as physicochemical.
Series [12] is described as follows: Thiol reactivity with CoA at 1 to 50 uM measured after 30 mins by DACM thiol consumption assay. It counts as ADME. Conditions: 0.5 h, dose 1-50 µM.
The nature of series [13]: Redox activity of the compound assessed as H2O2 producion at 250 uM by horseradish peroxidase-phenol red counter screen based assay. It counts as physicochemical.
A short description of series [14]: Redox activity of the compound assessed as H2O2 production at 250 uM in presence of DTT by horseradish peroxidase-phenol red counter screen based assay. Format: physicochemical.
Series [15] in a line: Aggregation property of the compound assessed as detergent sensitive inhibition of beta-lactamase AmpC at 33 to 100 uM. Format: physicochemical. Conditions: dose 33-100 µM.
Series [16] is described as follows: Aggregation property of peptides assessed as colloidal aggregate formation at 25 uM by dynamic light scattering analysis. It counts as physicochemical.
The target in series [17] is T1, RNA cytidine acetyltransferase (Homo sapiens). Description: Inhibition of NAT10-catalyzed RNA cytidine acetylation in human HeLa cells assessed as decrease in ac4C level at 10 to 50 uM after 24 to 48 hrs by dot blot assay. It counts as cell-based. Conditions: dose 10-50 µM, time 24-48 hrs.
Series [18] has the same target. Description: Inhibition of NAT10-catalyzed RNA cytidine acetylation in human HeLa cells assessed as decrease in ac4C at helix 45 of 18S rRNA at 50 uM after 48 hrs by nucleotide resolution sequencing analysis. Format: cell-based. A digest of the protocol:
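Helix 45 of 18S rRNA (C1842) read by nucleotide-resolution ac4C sequencing after 50 μM remodelin for 48 h; C→T change at the site scored as ac4C present, no mutation as loss; NAT10 KD as comparator.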

For another series, the target named is Tubulin (Homo sapiens) (UniProt P68371+Q9H4B7+P0DPH7+P68366+Q13509+Q71U36+P04350+Q3ZCM7+P07437+P68363+Q9BQE3+Q6PEY2+Q13885+Q9BVA1+Q9BUF5). Description: Induction of tubulin acetylation in human HEK293T cells at 10 to 50 uM measured after 48 hrs by western blot analysis. Format: cell-based. Conditions: dose 10-50 µM. A general note: Immunoblotting shows a protein as a band on a membrane.

For series [19], the system named is K562. Description: Covalent protein binding in human K562 cells at 10 to 100 uM in presence of remodelin by rhodamine azide based fluorescence analysis. It counts as functional, cell-based. Conditions: dose 10-100 µM. The procedure, abridged: as §1

Calls of active or inactive are those of the source. The rule behind the calls is not given here.

Turning to `C#CCN(N=C1CCCC1)c1nc(-c2ccc(Cl)cc2)cs1`, in the series on K562 [1], the Activity result was “Dose-dependent effect”.
As for `CC(=O)SCCNC(=O)CCNC(=O)[C@H](O)C(C)(C)COP(=O)(O)OP(=O)(O)OC[C@H]1O[C@@H](n2cnc3c(N)ncnc32)[C@H](O)[C@@H]1OP(=O)(O)O`, the outcome in series [2] and in series [3] was Active.
Turning to `N#Cc1ccc(-c2csc(NN=C3CCCC3)n2)cc1`, the Activity entry in series [4] was “Active”; in series [12], “Not Active”; in series [13], “Not Active”; in [14], “Not Active”; in series [15] it was “Not Active”; in series [16], “Active”. Also, the outcome (in series [2]; in series [3]; on Tubulin (Homo sapiens)) was inactive. Further, the inhibition result in series [5], in series [6], in series [7], in [8], in series [17] and in [18] was “inactive” each time. Also, the Stabilty entry in series [9] was “Stable”; in series [10], “Unstable”; in series [11] it was “Unstable”.
With `C#CCNC(=O)c1ccc(-c2csc(NN=C3CCCC3)n2)cc1`, in [10], the Stabilty result is listed as “Unstable”. Further, the Activity entry with K562 [1] is “Dose-dependent effect”. Besides, the outcome in the series on K562 [19] was inactive.
Consider `Nc1ncnc2c1ncn2[C@@H]1O[C@H](COP(=O)(O)OP(=O)(O)OP(=O)(O)O)[C@@H](O)[C@H]1O`, for which, in series [2], the outcome was Active.
